How the values were obtained:
[1] = target: Serine/threonine-protein kinase pim-3 (Homo sapiens) (UniProt Q86V86); experiment: Binding affinity to PIM3 (unknown origin) assessed as change in melting temperature at 10 uM incubated for 10 mins using SYPRO orange dye by RT-PCR-based fluorescence assay
Outline: (§1)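 Recombinant kinase domain at 2 μM in 10 mM HEPES pH 7.5, 500 mM NaCl, mixed with 10 μM inhibitor for 10 min at room temperature; SYPRO orange added at 1:1000; temperature-dependent unfolding fluorescence read on a real-time PCR instrument; Tm shift derived by a previously described method.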

[2] = target: BMP-2-inducible protein kinase (Homo sapiens) (UniProt Q9NSY1); experiment: Binding affinity to BIKE (unknown origin) assessed as change in melting temperature at 10 uM incubated for 10 mins using SYPRO orange dye by RT-PCR-based fluorescence assay; outline: as §1
[3] = target: Dual specificity protein kinase CLK1 (Homo sapiens, UniProt P49759); conditions: dose 10.0 µM, time 10.0 min
[4] = target: Tyrosine-protein kinase JAK1 (Homo sapiens) (UniProt P23458); experiment: Binding affinity to JAK1 (unknown origin) assessed as change in melting temperature at 10 uM incubated for 10 mins using SYPRO orange dye by RT-PCR-based fluorescence assay; outline: as §1
[5] = target: Activin receptor type-2B (Homo sapiens) (UniProt Q13705); experiment: Binding affinity to ACTR2B (unknown origin) assessed as change in melting temperature at 10 uM incubated for 10 mins using SYPRO orange dye by RT-PCR-based fluorescence assay; outline: as §1
[6] = target: T1, Dual specificity tyrosine-phosphorylation-regulated kinase 2 (Homo sapiens) (UniProt Q92630); experiment: Binding affinity to DYRK2 (unknown origin) assessed as change in melting temperature at 10 uM incubated for 10 mins using SYPRO orange dye by RT-PCR-based fluorescence assay; outline: as §1
T1 sequence (whole entry): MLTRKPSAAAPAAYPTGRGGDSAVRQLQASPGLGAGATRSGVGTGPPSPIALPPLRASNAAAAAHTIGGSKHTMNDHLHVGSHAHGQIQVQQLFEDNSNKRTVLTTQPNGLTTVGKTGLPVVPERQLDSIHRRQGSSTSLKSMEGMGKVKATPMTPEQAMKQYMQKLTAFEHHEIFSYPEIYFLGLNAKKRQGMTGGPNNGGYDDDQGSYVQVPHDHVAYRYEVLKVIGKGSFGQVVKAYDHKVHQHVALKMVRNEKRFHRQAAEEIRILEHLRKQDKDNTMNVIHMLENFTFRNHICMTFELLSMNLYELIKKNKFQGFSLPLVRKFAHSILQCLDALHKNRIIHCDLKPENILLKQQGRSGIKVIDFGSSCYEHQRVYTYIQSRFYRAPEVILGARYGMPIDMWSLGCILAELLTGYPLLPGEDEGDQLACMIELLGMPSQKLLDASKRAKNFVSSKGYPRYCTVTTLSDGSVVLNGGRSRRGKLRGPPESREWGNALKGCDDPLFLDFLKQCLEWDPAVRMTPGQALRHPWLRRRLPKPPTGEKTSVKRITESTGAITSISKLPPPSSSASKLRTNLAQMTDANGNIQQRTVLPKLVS

[7] = target: TGF-beta receptor type-2 (Homo sapiens) (UniProt P37173); experiment: Binding affinity to TGFBR2 (unknown origin) assessed as change in melting temperature at 10 uM incubated for 10 mins using SYPRO orange dye by RT-PCR-based fluorescence assay; outline: as §1
[8] = target: Activin receptor type-2A (Homo sapiens) (UniProt P27037); experiment: Binding affinity to ACTR2 (unknown origin) assessed as change in melting temperature at 10 uM incubated for 10 mins using SYPRO orange dye by RT-PCR-based fluorescence assay
[9] = target: Activin receptor type-1 (Homo sapiens) (UniProt Q04771); experiment: Binding affinity to ACVR1 (unknown origin) assessed as change in melting temperature at 10 uM incubated for 10 mins using SYPRO orange dye by RT-PCR-based fluorescence assay; outline: as §1

Measured: ΔTm

CC(=O)c1cccc(-c2cnc3ccc(NCC4CC4)nn23)c1
> 4 °C: [3] | [6]
> 6 °C: all other assays above

— ChEMBL document CHEMBL4725345, “DFG-1 Residue Controls Inhibitor Binding Mode and Affinity, Providing a Basis for Rational Design of Kinase Inhibitor Selectivity” (J Med Chem, 2020)
